# Bioassay records as filed in PubChem BioAssay.
# Compounds with a hit are over-represented: about 2.5% of the library has one in this group of screens.
# NR2E3 ag-1 – inhibitors of NR2E3-RetCOR corepressor binding, primary screen, NR2E3 agonist project, biochemical, TR-FRET, GST-NR2E3, biotin-RetCOR; 1536-well; hit rate 0.12% among 320,000; inhibition of corepressor binding, % at 4.78 µM; Photoreceptor-specific nuclear receptor (Homo sapiens), Q9Y5X4;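 active = percent inhibition above the cutoff of mean plus 3 SD of all tested compounds, set per screening campaign, cut at about 20% in these data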;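 also: 0% = DMSO wells and 100% = biotin wells as full block of FRET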
# Target sequence (Q9Y5X4 whole entry, looked up): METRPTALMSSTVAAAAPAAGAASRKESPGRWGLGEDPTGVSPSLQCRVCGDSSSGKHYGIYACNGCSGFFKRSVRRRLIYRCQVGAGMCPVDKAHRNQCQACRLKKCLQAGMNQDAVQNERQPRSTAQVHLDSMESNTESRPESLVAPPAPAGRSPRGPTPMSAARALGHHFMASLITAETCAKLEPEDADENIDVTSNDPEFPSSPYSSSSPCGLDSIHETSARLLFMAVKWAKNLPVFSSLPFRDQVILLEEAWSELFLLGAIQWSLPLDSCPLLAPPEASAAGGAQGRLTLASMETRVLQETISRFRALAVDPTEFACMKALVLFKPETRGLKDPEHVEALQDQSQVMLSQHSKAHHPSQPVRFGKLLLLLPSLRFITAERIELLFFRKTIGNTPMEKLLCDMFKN
#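 system = GST-tagged NR2E3 plus biotinylated RetCOR corepressor | input = 1.35 nM GST-NR2E3 | also added = 7 nM biotin-RetCOR | schedule = 5 h incubation at 4 °C | measured by = TR-FRET with europium anti-GST and streptavidin-D2, 340 nm excitation | read-out = percent loss of FRET ratio relative to control wells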
# NR2E3 ag-2 – NR2E3 agonists in two-hybrid cells, primary screen, cell-based, luminescence, CHO-S, Gal4-NCOR/VP16-NR2E3; luciferase; inhibition of corepressor binding, % at 3.98 µM; hit rate 0.35% among 360,000; AID 602229, 2012;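 active = inhibition above the mean of all tested compounds plus 3 SD, cut at about 70% in these data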;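 also: 0% = DMSO with NR2E3 transfected cells and 100% = cells lacking NR2E3 construct; higher means lower luciferase signal from less NR2E3 corepressor binding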
# MsrA act – bovine MsrA enzyme activators, primary screen, biochemical, absorbance, HTS; purified bovine MsrA, absorbance read-out; activation, % at 10.6 µM; hit rate 0.3% among 360,000; in the data active = activation above about 7.5%;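 also: 0% = vehicle and 100% = reference activator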
# NadD block – inhibitors of S. aureus NadD, primary screen, biochemical, colorimetric, uHTS; Nicotinate-nucleotide adenylyltransferase NadD (Staphylococcus aureus N315); purified NadD enzyme, colorimetric absorbance read-out; inhibition, % at 20 µM; hit rate 0.78% among 360,000; AID 602399, 2012; in the data active = inhibition above about 26%
# GalR3 antagonist – GalR3 antagonists in HEK293 cells, primary screen, cell-based, fluorescence readout | inhibition, % at 3 µM | HEK293 GalR3-CNG cAMP membrane potential fluorescence; galR3 body fused to GalR1 C-terminus | Galanin receptor type 3 (Homo sapiens), O60755 | hit rate 0.44% among 360,000;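 active = inhibition above the screen-wide average plus 3 SD, cut at about 13% in these data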;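 also: forskolin and galanin both at EC90 stimulate the cells; cAMP rise reported by CNG channel membrane potential dye signal; 0% = forskolin plus galanin with DMSO and 100% = forskolin alone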
# MsrA inh – bovine MsrA enzyme inhibitors, primary screen, biochemical, absorbance, HTS | Methionine sulfoxide reductase A (Bos taurus) | purified bovine MsrA, absorbance read-out | inhibition, % at 15.5 µM | hit rate 0.75% among 360,000 | AID 651718, 2012; in the data active = inhibition above about 4.5%;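 also: 0% = vehicle wells with enzyme and 100% = reference inhibitor wells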
# NadD inh conf – inhibitors of S. aureus NadD, confirmation, biochemical, colorimetric, single concentration; inhibition, % at 20 µM; AID 624309, 2012; hit rate 13% among 2,000; purified S. aureus NadD, colorimetric enzyme assay; shares compounds with NadD block; in the data active = inhibition mostly above about 42%, no sharp cut-off; inactive = mostly below about 42%
# * hit, by the source's call; nt = not tested or not shown.
SMILES,NR2E3 ag-1,NR2E3 ag-2,MsrA act,NadD block,GalR3 antagonist,MsrA inh,NadD inh conf
C=C(C)[C@@H]1CC[C@]2(C(=O)O)CC[C@]3(C)C(CCC4[C@@]5(C)CC[C@H](O)C(C)(C)C5CC[C@]43C)C12 (stereo partly specified),-1,-2,0,3,1,0,nt
Cc1ccc(-c2ccc(/C=N\NC(=O)c3cc4c(ccc5ccccc54)o3)o2)cc1[N+](=O)[O-],3,2,-2,45*,3,0,10
CCc1cc2c(=O)nc3n(c2s1)Cc1ccccc1/C3=C(/O)c1ccccc1Cl,4,48,-4,32*,3,1,6
O=C(NCc1ccco1)/C(=C/c1ccccc1)NC(=O)c1ccco1,2,-9,-2,6,-10,1,nt
O=C(Cc1cccs1)N1CCC(c2nc3c(nnn3Cc3ccccc3)c(=O)[nH]2)CC1,1,4,-2,-2,-5,-2,nt
CCOC(=O)c1cc2c(=O)n3ccccc3nc2n(Cc2ccco2)c1=NC(=O)c1cccc(OC)c1,1,-10,-3,45*,-6,0,8
O=C(O)c1cccc(Nc2ncnc3sccc23)c1,-3,-28,-10,-4,-6,0,nt
COc1ccc(-c2cc(C(F)(F)F)c3c(n2)sc2c(O)cc(=O)[nH]c23)c(OC)c1,-1,-3,-3,30*,-1,2,45
CSc1nc(-c2cccs2)c(C#N)c(=O)[nH]1,17,-19,-3,3,-6,1,nt
CS(=O)(=O)c1sc2nc(-c3cccs3)cc(-c3ccccc3)c2c1N,2,-31,-4,74*,-6,2,14
COc1ccc(COc2cc(-c3cccc(OC)c3)nc3ccc(NC(=O)c4ccc(C)cc4)cc23)cc1,-3,-36,-1,40*,-5,2,20
Cc1cc([N+](=O)[O-])c2[nH]c(C(=O)N/N=C/c3ccccc3C(=O)O)c(-c3ccccc3)c2c1,nt,-6,-3,34*,-4,0,6
CCOC(=O)c1ccc2c(c1)nc(SC/C(O)=C(\C#N)c1nc3ccccc3[nH]1)n2CC,3,0,-4,33*,2,0,15
COc1ccc(OC)c(S(=O)(=O)Nc2cccc(-c3ccc(N4CCCCCC4)nn3)c2)c1,3,-14,-3,36*,-2,0,30
O=c1[nH]c(=S)[nH]cc1Oc1ccc(Br)cc1Br,nt,-10,1,5,2,1,nt
CC(=O)SC(C)CC(=O)Nc1ccccc1 (stereo unspecified),-2,-19,-1,3,-3,0,nt
Cc1ccc(-c2nn(-c3ccccc3Cl)cc2C(=O)NCC2CCCO2)cc1 (stereo unspecified),-1,-16,-2,-6,-4,0,nt
O=C(N/N=C/c1ccc2c(c1)OCO2)c1sc2cccc(Cl)c2c1Cl,3,-9,-10,30*,2,0,7
COc1ccc(C(=O)CN2C(=O)NC3(CCCCC3)C2=O)cc1OC,-1,-22,4,-2,-5,-1,nt
Cc1cccc(N2CCN(C(=O)c3cccc(S(=O)(=O)N4CCCCC4)c3)CC2)c1C,nt,-16,-3,-2,-3,-1,nt
Cc1ccc(Cl)cc1-n1c(SCC(=O)NCCC2=CCCCC2)nc2n[nH]c(C)c2c1=N,-1,-21,-1,2,-3,0,nt
CC(C)Sc1nc2sc3c(c2c2nnc(SCC(=O)NCc4ccco4)n12)CCCC3,-6,10,-1,38*,-2,0,37
CCOC(=O)COc1ccc(S(=O)(=O)NCc2cccnc2)cc1,2,-3,-2,-4,-4,2,nt
